Measurements: ChEMBL document CHEMBL1145867, “Muraymycins, novel peptidoglycan biosynthesis inhibitors: synthesis and SAR of their analogues” (2003)
Values after ≈ are worked out from the molar mass of the structure shown. Active and inactive are the calls of the source. The calls are words filed in the database; no cut-off is given here.

Assays:
[1] = The inhibitory activity of compound against MraY or MurG at 25 ug/mL; No Inhibition
[2] = The inhibitory activity of compound against MraY or MurG at 6.25 ug/mL; No Inhibition
Escherichia coli [3] = assay: In vitro antimicrobial activity against Escherichia coli GC 4559; type: functional
In short: (§1)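 Broth microdilution per NCCLS guidance. Serial dilutions of each agent in microtiter plates are inoculated with each organism to 10⁵ CFU/mL and incubated 18–22 h at 35 C in ambient air. MIC is the lowest concentration giving complete growth inhibition, judged by the unaided eye.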

Staphylococcus sp. [4] = assay: In vitro antimicrobial activity against CNS GC 4547; type: functional; in short: as §1
Staphylococcus sp. [5] = assay: In vitro antimicrobial activity against CNS GC 4538; type: functional; in short: as §1
Staphylococcus aureus [6] = assay: In vitro antimicrobial activity against Staphylococcu aureus GC 2216; type: functional; in short: as §1
Enterococcus sp. = assay: In vitro antimicrobial activity against Enterococci; type: functional; in short: as §1
[7] = The inhibitory activity of compound against MraY or MurG at 100 ug/mL;Inhibit
Staphylococcus aureus [8] = assay: In vitro antimicrobial activity against Staphylococcu aureus GC 1131; type: functional
In short: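 Broth dilution per NCCLS recommendations. Serial dilutions in microtiter plates inoculated to 10⁵ CFU/mL, then incubated 18–22 h at 35 C in ambient air. MIC taken as the lowest concentration giving complete growth inhibition by unaided eye.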

Escherichia coli [9] = assay: In vitro antimicrobial activity against Escherichia coli GC 2214; type: functional; in short: as §1
Klebsiella pneumoniae = assay: In vitro antimicrobial activity against Klebsiella pneumoniae GC 4534; type: functional; in short: as §1
Enterobacter cloacae = assay: In vitro antimicrobial activity against Enterobacter cloacae GC 3783; type: functional; in short: as §1
Enterococcus faecalis [10] = assay: In vitro antimicrobial activity against Enterococcus faecalis GC 4555; type: functional; in short: as §1
Staphylococcus aureus [11] = assay: In vitro antimicrobial activity against Staphylococcu aureus GC 4536; type: functional; in short: as §1
Enterococcus faecalis [12] = assay: In vitro antimicrobial activity against Enterococcus faecalis GC 842; type: functional; in short: as §1
Bacteria = assay: In vitro antimicrobial activity against gram-negative organisms (10); type: functional; in short: as §1
[13] = The inhibitory activity of compound against MraY or MurG at 12.5 ug/mL; No Inhibition
Pseudomonas aeruginosa [14] = assay: In vitro antimicrobial activity against Pseudomonas aeruginosa GC 2214; type: functional; in short: as §1
Serratia marcescens [15] = assay: In vitro antimicrobial activity against Serratia marcescens GC 4077; type: functional; in short: as §1
Morganella morganii = assay: In vitro antimicrobial activity against Morganella morganii GC 4531; type: functional; in short: as §1
[16] = The inhibitory activity of compound against MraY or MurG at 50 ug/mL; Inhibit
Escherichia coli [17] = assay: In vitro antimicrobial activity against Escherichia coli GC 4560; type: functional; in short: as §1
Escherichia coli [18] = assay: In vitro antimicrobial activity against Escherichia coli GC 3226; type: functional; in short: as §1
Staphylococcus sp. [19] = assay: In vitro antimicrobial activity against Staphylococci; type: functional, staphyl ococcus species; in short: as §1
Pseudomonas aeruginosa [20] = assay: In vitro antimicrobial activity against Pseudomonas aeruginosa GC 4532; type: functional; in short: as §1
Candida albicans = assay: In vitro antimicrobial activity against Candida albicans GC 3066; type: functional; in short: as §1
Enterococcus faecalis [21] = assay: In vitro antimicrobial activity against Enterococcus faecalis GC 2242; type: functional; in short: as §1
[22] = The inhibitory activity of compound against MraY or MurG at 25 ug/mL; Inhibit
[23] = The inhibitory activity of compound against MraY or MurG at 12.5 ug/mL; Inhibit
[24] = The inhibitory activity of compound against MraY or MurG at 100 ug/mL; Inhibit
Serratia marcescens [25] = assay: In vitro antimicrobial activity against In vitro antimicrobial activity against Serratia marcescens GC 4077
Staphylococcus aureus [26] = assay: In vitro antimicrobial activity against Staphylococcus aureus GC 4536; type: functional; in short: as §1
Staphylococcus sp. [27] = assay: In vitro antimicrobial activity against Coagulase-negative staphylococcus GC 4538; type: functional; in short: as §1
Staphylococcus aureus [28] = assay: In vitro antimicrobial activity against Staphylococcus aureus GC 2216; type: functional; in short: as §1
Staphylococcus aureus [29] = assay: In vitro antimicrobial activity against Staphylococcus aureus GC 1131; type: functional; in short: as §1
[30] = Staphylococcus sp., read-out: MIC

COc1ccc(Cn2c(=O)ccn([C@@H]3OC([C@H](O)[C@H](NCCCNC(=O)[C@H](N)C(O)C(C)C)C(=O)OC(C)(C)C)[C@@H](O[Si](C)(C)C(C)(C)C)[C@H]3O[Si](C)(C)C(C)(C)C)c2=O)cc1 (some centres not stated)
Inhibitory activity [1]: inactive
Inhibitory activity [2]: inactive
MIC (Escherichia coli [3]): > 128 µg/mL
MIC (Staphylococcus sp. [4]): 16 µg/mL (≈ 17.6 µM)
MIC (Staphylococcus sp. [5]): 4 µg/mL (≈ 4.4 µM)
MIC (Staphylococcus sp. [5]; [30]): 4 µg/mL (≈ 4.4 µM)
MIC (Staphylococcus aureus [6]): 4 µg/mL (≈ 4.4 µM)
MIC (Enterococcus sp.): 128 µg/mL (≈ 141 µM)
Inhibitory activity [7]: Inhibit
MIC (Staphylococcus aureus [8]): 4 µg/mL (≈ 4.4 µM)
MIC (Escherichia coli [9]): > 128 µg/mL
MIC (Klebsiella pneumoniae): > 128 µg/mL
MIC (Enterobacter cloacae): > 128 µg/mL
MIC (Enterococcus faecalis [10]): 4 µg/mL (≈ 4.4 µM)
MIC (Staphylococcus aureus [11]): 16 µg/mL (≈ 17.6 µM)
MIC (Enterococcus faecalis [12]): 8 µg/mL (≈ 8.81 µM)
MIC (Bacteria): > 128 µg/mL
Inhibitory activity [13]: inactive
MIC (Pseudomonas aeruginosa [14]): > 128 µg/mL
MIC (Serratia marcescens [15]): > 128 µg/mL
MIC (Morganella morganii): > 128 µg/mL
Inhibitory activity [16]: Inhibit
MIC (Escherichia coli [17]): > 128 µg/mL
MIC (Escherichia coli [18]): > 128 µg/mL
MIC (Staphylococcus sp. [19]): 4 µg/mL (≈ 4.4 µM)
MIC (Pseudomonas aeruginosa [20]): > 128 µg/mL
MIC (Candida albicans): > 128 µg/mL
MIC (Enterococcus faecalis [21]): 4 µg/mL (≈ 4.4 µM)

COc1ccc(Cn2c(=O)ccn([C@@H]3OC([C@H](O)[C@H](NCCCNC(=O)[C@H](N)CC(C)C)C(=O)OC(C)(C)C)[C@@H](O[Si](C)(C)C(C)(C)C)[C@H]3O[Si](C)(C)C(C)(C)C)c2=O)cc1 (some centres not stated)
Inhibitory activity [2]: inactive
MIC (Enterococcus sp.): 4 µg/mL (≈ 4.48 µM)
Inhibitory activity [7]: Inhibit
Inhibitory activity [22]: Inhibit
MIC (Bacteria): > 128 µg/mL
Inhibitory activity [13]: inactive
Inhibitory activity [16]: Inhibit
MIC (Staphylococcus sp. [19]): 4 µg/mL (≈ 4.48 µM)

CC(C)C(O)[C@@H](N)C(=O)NCCCN[C@H](C(=O)OC(C)(C)C)[C@@H](O)C1O[C@@H](n2ccc(=O)[nH]c2=O)[C@H](O[Si](C)(C)C(C)(C)C)[C@@H]1O[Si](C)(C)C(C)(C)C (some centres not stated)
Inhibitory activity [23]: Inhibit
Inhibitory activity [2]: inactive
MIC (Escherichia coli [3]): > 128 µg/mL
MIC (Staphylococcus sp. [4]): 2 µg/mL (≈ 2.54 µM)
Inhibitory activity [24]: Inhibit
MIC (Staphylococcus sp. [5]): 2 µg/mL (≈ 2.54 µM)
MIC (Staphylococcus sp. [5]; [30]): 1 µg/mL (≈ 1.27 µM)
MIC (Staphylococcus aureus [6]): 2 µg/mL (≈ 2.54 µM)
MIC (Enterococcus sp.): 2 µg/mL (≈ 2.54 µM)
MIC (Staphylococcus aureus [8]): 1 µg/mL (≈ 1.27 µM)
Inhibitory activity [22]: Inhibit
MIC (Escherichia coli [9]): 128 µg/mL (≈ 162 µM)
MIC (Klebsiella pneumoniae): 128 µg/mL (≈ 162 µM)
MIC (Enterobacter cloacae): 128 µg/mL (≈ 162 µM)
MIC (Enterococcus faecalis [10]): 2 µg/mL (≈ 2.54 µM)
MIC (Staphylococcus aureus [11]): 1 µg/mL (≈ 1.27 µM)
MIC (Enterococcus faecalis [12]): 2 µg/mL (≈ 2.54 µM)
MIC (Bacteria): > 128 µg/mL
MIC (Pseudomonas aeruginosa [14]): > 128 µg/mL
MIC (Serratia marcescens [15]): 128 µg/mL (≈ 162 µM)
MIC (Morganella morganii): 128 µg/mL (≈ 162 µM)
Inhibitory activity [16]: Inhibit
MIC (Escherichia coli [17]): 32 µg/mL (≈ 40.6 µM)
MIC (Escherichia coli [18]): > 128 µg/mL
MIC (Staphylococcus sp. [19]): 1 µg/mL (≈ 1.27 µM)
MIC (Pseudomonas aeruginosa [20]): 128 µg/mL (≈ 162 µM)
MIC (Candida albicans): 32 µg/mL (≈ 40.6 µM)
MIC (Enterococcus faecalis [21]): 2 µg/mL (≈ 2.54 µM)

COc1ccc(Cn2c(=O)ccn([C@@H]3OC([C@H](O)[C@H](NCCCNC(=O)[C@@H](C)N)C(=O)OC(C)(C)C)[C@@H](O[Si](C)(C)C(C)(C)C)[C@H]3O[Si](C)(C)C(C)(C)C)c2=O)cc1 (some centres not stated)
Inhibitory activity [1]: inactive
Inhibitory activity [2]: inactive
MIC (Escherichia coli [3]): 128 µg/mL (≈ 151 µM)
MIC (Staphylococcus sp. [4]): 4 µg/mL (≈ 4.7 µM)
Inhibitory activity [24]: Inhibit
MIC (Staphylococcus sp. [5]): 8 µg/mL (≈ 9.41 µM)
MIC (Staphylococcus sp. [5]; [30]): 4 µg/mL (≈ 4.7 µM)
MIC (Staphylococcus aureus [6]): 8 µg/mL (≈ 9.41 µM)
MIC (Enterococcus sp.): 4 µg/mL (≈ 4.7 µM)
MIC (Serratia marcescens [25]): 128 µg/mL (≈ 151 µM)
MIC (Staphylococcus aureus [8]): 4 µg/mL (≈ 4.7 µM)
MIC (Escherichia coli [9]): 128 µg/mL (≈ 151 µM)
MIC (Klebsiella pneumoniae): 128 µg/mL (≈ 151 µM)
MIC (Enterobacter cloacae): 128 µg/mL (≈ 151 µM)
MIC (Enterococcus faecalis [10]): 8 µg/mL (≈ 9.41 µM)
MIC (Staphylococcus aureus [11]): 4 µg/mL (≈ 4.7 µM)
MIC (Enterococcus faecalis [12]): 4 µg/mL (≈ 4.7 µM)
MIC (Bacteria): 64 µg/mL (≈ 75.3 µM)
Inhibitory activity [13]: inactive
MIC (Pseudomonas aeruginosa [14]): 128 µg/mL (≈ 151 µM)
MIC (Serratia marcescens [15]): 128 µg/mL (≈ 151 µM)
Inhibitory activity [16]: Inhibit
MIC (Escherichia coli [17]): 128 µg/mL (≈ 151 µM)
MIC (Escherichia coli [18]): 128 µg/mL (≈ 151 µM)
MIC (Staphylococcus sp. [19]): 4 µg/mL (≈ 4.7 µM)
MIC (Pseudomonas aeruginosa [20]): 128 µg/mL (≈ 151 µM)
MIC (Candida albicans): 128 µg/mL (≈ 151 µM)
MIC (Enterococcus faecalis [21]): 4 µg/mL (≈ 4.7 µM)

COC1C(O)[C@@H](OC(C(NCCCNC(=O)[C@H](NC(=O)[C@@H](NC(=O)N[C@H](C(=O)O)C(C)C)C2CCN=C(N)N2)C(OC(=O)CCCCCCCCCCCN(O)C(=N)N)C(C)C)C(=O)O)[C@H]2O[C@@H](n3ccc(=O)[nH]c3=O)[C@H](O)[C@@H]2O)O[C@H]1CN (some centres not stated)
MIC (Staphylococcus aureus [26]): 4 µg/mL (≈ 3.33 µM)
MIC (Staphylococcus sp. [27]): 2 µg/mL (≈ 1.66 µM)
MIC (Staphylococcus aureus [28]): 8 µg/mL (≈ 6.66 µM)
MIC (Staphylococcus sp. [4]): 8 µg/mL (≈ 6.66 µM)
MIC (Staphylococcus sp. [5]; [30]): 1 µg/mL (≈ 0.832 µM)
MIC (Enterococcus faecalis [10]): 16 µg/mL (≈ 13.3 µM)
MIC (Staphylococcus aureus [29]): 4 µg/mL (≈ 3.33 µM)
MIC (Enterococcus faecalis [12]): 4 µg/mL (≈ 3.33 µM)
MIC (Bacteria): 8 µg/mL (≈ 6.66 µM)
MIC (Enterococcus faecalis [21]): 32 µg/mL (≈ 26.6 µM)
